{"data": "Experimental data collected from several papers", "target": "Interleukin-1 receptor-associated kinase 4 (IRAK4, Homo sapiens, UniProt Q9NWZ3)", "One construct used (Q9NWZ3 1-460)": "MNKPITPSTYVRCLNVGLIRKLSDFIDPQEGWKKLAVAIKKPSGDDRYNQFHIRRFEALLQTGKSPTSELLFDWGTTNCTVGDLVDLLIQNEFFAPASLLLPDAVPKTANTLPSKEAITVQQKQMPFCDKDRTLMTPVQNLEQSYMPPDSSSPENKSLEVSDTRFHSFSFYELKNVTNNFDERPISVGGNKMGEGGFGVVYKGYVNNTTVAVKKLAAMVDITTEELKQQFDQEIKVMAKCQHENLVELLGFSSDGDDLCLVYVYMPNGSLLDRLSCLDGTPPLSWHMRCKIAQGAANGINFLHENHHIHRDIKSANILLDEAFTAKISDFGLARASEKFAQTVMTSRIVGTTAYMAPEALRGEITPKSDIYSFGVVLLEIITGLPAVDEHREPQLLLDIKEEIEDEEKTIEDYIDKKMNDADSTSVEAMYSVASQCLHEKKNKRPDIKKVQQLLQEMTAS", "note": "Each line is one published result; the experiments were not run side by side."}
{"SMILES": "Cn1cc(-c2cc(F)cc(N3CCn4c(cc5c4CCCC5)C3=O)c2CO)cc(Nc2ccc(N3CCN(C4COC4)CC3)cn2)c1=O", "observed": "enzyme activity", "mode": "inhibitor", "tested at": "0.1 µM", "quantity": "inhibition", "result": "8%"}
{"SMILES": "Cn1cncc1[C@@](O)(COc1ccc(C#N)cc1-c1ccc(OC(F)(F)F)cc1)c1ccc(C#N)cc1", "observed": "cell-free assay", "technique": "competition with immobilised ligand", "tested at": "1 µM", "quantity": "remaining binding", "result": "80%"}
{"SMILES": "CC(C)(C)c1cc(C=C(C#N)C#N)cc(Br)c1O", "observed": "enzyme activity", "mode": "inhibitor", "tested at": "0.5 µM", "quantity": "remaining activity", "result": "182%"}
{"SMILES": "C#Cc1n[nH]c2c(-c3cn([C@@H](C)c4ccccc4)c(=O)[nH]c3=O)cc(F)cc12", "observed": "enzyme activity", "mode": "inhibitor", "tested at": "0.1 µM", "quantity": "inhibition", "result": "11.7%"}
{"SMILES": "COc1ncccc1-c1cnn2ccc(N3CCN(C(=O)OC(C)C)CC3)nc12", "observed": "binding", "technique": "competition with immobilised ligand", "tested at": "1 µM", "quantity": "remaining binding", "result": "100%"}
{"SMILES": "COc1cc(Nc2ncc(F)c(Nc3ccc4c(n3)NC(=O)C(C)(C)O4)n2)cc(OC)c1OC", "observed": "binding", "tested at": "10 µM", "quantity": "inhibition", "result": "96%"}
{"SMILES": "N#CC1(c2ccccn2)CCN(Cc2cc(C(=O)O)c(=O)n3ccccc23)CC1", "observed": "cell-free assay", "technique": "competition with immobilised ligand", "tested at": "1 µM", "quantity": "remaining binding", "result": "83%"}
{"SMILES": "Cc1nn(C)cc1-c1nc2c(N3CCN(Cc4ccc(Cl)cc4)CC3)c(Cl)cnc2[nH]1", "observed": "binding", "technique": "competition with immobilised ligand", "tested at": "1 µM", "quantity": "remaining binding", "result": "74%"}
{"SMILES": "O=c1[nH]c2ccccc2n1C1CCN(Cc2ccc(-c3[nH]c4cc5ncnc5cc4nc3-c3ccccc3)cc2)CC1", "observed": "cell-free assay", "tested at": "0.5 µM", "quantity": "remaining signal", "result": "201%"}
{"SMILES": "Nc1ncc(-c2nc(N3CCOCC3)nc(N3CCOCC3)n2)c(C(F)F)n1", "observed": "binding", "technique": "competition with immobilised ligand", "tested at": "10 µM", "quantity": "remaining binding", "result": "72%"}
{"SMILES": "C#Cc1n[nH]c2c(-c3cn([C@@H](C)c4ccccn4)c(=O)[nH]c3=O)cc(F)cc12", "observed": "enzyme activity", "mode": "inhibitor", "tested at": "0.1 µM", "quantity": "inhibition", "result": "14.7%"}
{"SMILES": "Cn1cc(-c2cccc(N3CCc4c(sc5c4CC(C)(C)C5)C3=O)c2CO)cc(Nc2ccncn2)c1=O", "observed": "enzyme activity", "mode": "inhibitor", "tested at": "1 µM", "quantity": "inhibition", "result": "6%"}
